Laboratory results reported in ChEMBL document CHEMBL4342478, “Discovery of Potent N-Ethylurea Pyrazole Derivatives as Dual Inhibitors of Trypanosoma brucei and Trypanosoma cruzi” (ACS Med Chem Lett, 2020).
≈ marks a conversion by molar mass, not a printed value. Calls of active or inactive are those of the source. The calls are words filed in the database; no cut-off is given here.

How the values were obtained:
Trypanosoma cruzi [1] = assay: Antitrypanosomal activity against Trypanosoma cruzi infected in rat H9C2 cells by DRAQ5 DNA dye based imaging analysis; type: functional, organism-based
Method in brief: (§1)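 IC50 values are the mean of two independent experiments. The T. b. brucei assay uses free parasites. The T. cruzi assay uses intracellular parasites in H9c2 host cells.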

[2] = Selectivity index, ratio of cytotoxicity against rat H9C2 cells to IC50 for antitrypanosomal activity against Trypanosoma cruzi infected in rat H9C2 cells; type: toxicity, cell-based; settings: read-out: Selectivity Index
[3] = test system: Trypanosoma brucei brucei; assay: Antitrypanosomal activity against bloodstream form of Trypanosoma brucei brucei Lister 427; type: functional, organism-based
[4] = Selectivity index, ratio of cytotoxicity against human HEK293 cells to IC50 for antitrypanosomal activity against bloodstream form of Trypanosoma brucei brucei Lister 427; type: toxicity, cell-based; settings: read-out: Selectivity Index
Method in brief: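 Ratio of HEK293 cytotoxicity to the IC50 against free, non-intracellular T. b. brucei parasites. IC50 values are the average of two independent experiments.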

[5] = test system: Trypanosoma brucei brucei; assay: Antitrypanosomal activity against Trypanosoma brucei brucei BS427 after 48 hrs by resazurin dye based fluorescence assay; type: functional, organism-based; method in brief: as §1
[6] = Selectivity index, ratio of IC50 for human HEK293 cells incubated for 69 hrs by resazurin dye based fluorescence analysis to IC50 for antitrypanosomal activity against Trypanosoma brucei brucei BS427; type: toxicity; settings: read-out: Ratio IC50
[7] = test system: Trypanosoma brucei rhodesiense; assay: Antitrypanosomal activity against blood stream form of Trypanosoma brucei rhodesiense STIB900 after 72 hrs by Alamar blue based fluorometric assay; type: functional, organism-based
Trypanosoma cruzi [8] = assay: Antitrypanosomal activity against Trypanosoma cruzi Tulahuen C2C4 trypomastigotes infected in rat L6 cells after 96 hrs by photometric analysis; type: functional, organism-based
Leishmania donovani = assay: AntiLeishmanial activity against amastigote form of Leishmania donovani MHOM/ET/67/L82 after 72 hrs by Alamar blue dye based fluorometric analysis; type: functional, organism-based
Plasmodium falciparum = assay: Antiplasmodial activity against erythrocytic stage of Plasmodium falciparum after 48 hrs by [3H]-hypoxanthine incorporation assay; type: functional, organism-based
Trypanosoma cruzi [9] = assay: Antitrypanosomal activity against Trypanosoma cruzi Tulahuen C4 infected in mouse 3T3 cells by Hoechst/HCS CellMask green dye based assay; type: functional, organism-based; settings: Tulahuen C4, NIH3T3
[10] = Selectivity index, ratio of cytotoxicity against mouse 3T3 cells to IC50 for antitrypanosomal activity against Trypanosoma cruzi Tulahuen C4 infected in mouse 3T3 cells; type: toxicity, cell-based; settings: read-out: Selectivity Index
Trypanosoma cruzi [11] = assay: Trypanosomacidal activity against Trypanosoma cruzi strain Y trypomastigotes assessed as reduction in number of infected cells at faster rate at 20 uM measured for 24 to 96 hrs by Hoechst 33342 staining based fluorescence imaging assay; type: functional, organism-based
[12] = Kinetic solubility of compound at pH 2 to 6.5 by nephelometry; type: physicochemical; settings: buffer, read-out: Kinetic_solubility
[13] = Metabolic stability in human liver microsomes; type: ADME, Microsome
Trypanosoma cruzi [14] = assay: Trypanosomacidal activity against Trypanosoma cruzi strain Y trypomastigotes assessed as reduction in number of infected cells at 0.312 uM measured within first 24 hrs by Hoechst 33342 staining based fluorescence imaging assay; type: functional, organism-based
Method in brief: (§2)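 Time-to-kill assay against intracellular T. cruzi, with test article at 0.312 or 0.078 μM. Controls were benznidazole 20 μM, posaconazole 0.04 μM and DMSO. The number of infected host cells was tracked over time after drug addition.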

Trypanosoma cruzi [15] = assay: Trypanosomacidal activity against Trypanosoma cruzi strain Y trypomastigotes assessed as reduction in number of infected cells at 0.312 uM measured for 24 to 96 hrs by Hoechst 33342 staining based fluorescence imaging assay relative to benznidazole; type: functional; method in brief: as §2
[16] = Trypanosoma brucei, BS427, 48 h, read-out: IC50

Row | IC50 (Trypanosoma cruzi [1]) [nM] | IC50 [5, 16] [nM] | Compound | selectivity ratio [2] | selectivity ratio at 69 h [6] | also measured
1 | 2300 | – | CC(C)(C)C(=O)NCCc1csc(-c2cccc(F)c2)n1 | 27 | – | IC50 [3]: 800 nM; selectivity ratio [4]: > 96
2 | 40000 | – | N#Cc1ccc(-c2ccn(CCNC(=O)N3CCCCC3)n2)cc1 | 1 | – | –
3 | 130 | 32 | O=C(NCCn1ccc(-c2ccc(F)cc2)n1)N1CC[C@H](F)C1 | 398 | 2450 | Activity [7]: Active; Activity (Trypanosoma cruzi [8]): Active; Activity (Leishmania donovani): Active; Activity (Plasmodium falciparum): Active
4 | 25000 | 6600 | O=C(NCCn1ccc(-c2ccccc2)n1)N1CCOCC1 | 2 | 13 | –
5 | 50000 | 610 | O=C(NCCn1ccc(-c2ccccc2)n1)c1ccccc1 | 1 | 102 | –
6 | 25000 | 7100 | COc1ccc(-c2ccn(CCNC(=O)N3CCCCC3)n2)cc1 | 2 | 12 | –
7 | – | 27 | O=C(NCCn1ccc(-c2ccc(F)c(F)c2)n1)N1CCCCC1 | – | 2910 | IC50 (Trypanosoma cruzi [9]): 119 nM; selectivity ratio [10]: 616
8 | – | 60 | O=C(NCCn1ccc(-c2ccccc2F)n1)N1CCCCC1 | – | 185 | Activity [7]: Active; Activity (Trypanosoma cruzi [8]): Active; Activity (Leishmania donovani): Active; Activity (Plasmodium falciparum): Active
9 | – | – | O=C(CCn1ccc(-c2ccccc2)n1)Nc1ccccc1 | – | – | IC50 [5]: Not Active
10 | – | 45 | O=C(NCCn1ccc(-c2ccc(F)cc2F)n1)N1CCCCC1 | – | 1880 | –
11 | 200 | 230 | CC(CNC(=O)N1CCCCC1)n1ccc(-c2ccccc2)n1 (stereo unspecified) | 251 | 358 | –
12 | – | 50 | O=C(NCCn1ccc(-c2cccc(F)c2)n1)N1CCCCC1 | – | 197 | Activity [7]: Active; Activity (Trypanosoma cruzi [8]): Active; Activity (Leishmania donovani): Active; Activity (Plasmodium falciparum): Active
13 | 320 | 360 | Cc1cccc(-c2ccn(CCNC(=O)N3CCCCC3)n2)c1 | 158 | 232 | –
14 | 320 | 75 | O=C(NCCn1ccc(-c2ccc(F)cc2)n1)N1CCCC1 | 158 | 1060 | –
15 | 3200 | 1100 | O=C(NCCn1ccc(-c2ccccc2)n1)C1CCCC1 | 16 | 39 | –
16 | – | – | O=C(Cn1ccnc1[N+](=O)[O-])NCc1ccccc1 | – | – | Activity (Trypanosoma cruzi [11]): Active
17 | – | 650 | O=C(NCCn1ccc(-c2ccccc2)n1)N1CCCC1 | – | 128 | –
18 | 250 | 61 | O=C(NCCn1ccc(-c2ccccc2)n1)N1CC[C@H](F)C1 | 200 | 1300 | –
19 | 13000 | 4700 | N#Cc1ccccc1-c1ccn(CCNC(=O)N2CCCCC2)n1 | 4 | 18 | –
20 | 1000 | 1200 | O=C(NCCn1ccc(-c2ccc(Cl)cc2)n1)N1CCCCC1 | 50 | 35 | –

Row | IC50 (Trypanosoma cruzi [1]) [nM] | IC50 [5, 16] [nM] | Compound | selectivity ratio [2] | selectivity ratio at 69 h [6] | also measured
21 | – | 2600 | COc1ccccc1-c1ccn(CCNC(=O)N2CCCCC2)n1 | – | 32 | –
22 | – | – | c1ccc(CNCCn2ccc(-c3ccccc3)n2)cc1 | – | – | IC50 [5]: Not Active
23 | – | 1000 | CC(C)OC(=O)NCCn1ccc(-c2ccccc2)n1 | – | 82 | –
24 | 400 | 350 | N#Cc1cccc(-c2ccn(CCNC(=O)N3CCCCC3)n2)c1 | 126 | 236 | –
25 | 100 | 22 | O=C(NCCn1ccc(-c2ccc(F)c(F)c2)n1)N1CCCC1 | 501 | 3630 | solubility kinetic [12]: 12.5 to 25 µg/mL (≈ 39 to 78 µM); Stability [13]: Stable; Activity [7]: Active; Activity (Trypanosoma cruzi [8]): Active; Activity (Leishmania donovani): Active; Activity (Plasmodium falciparum): Active
26 | 630 | 390 | O=C(NCCn1ccc(-c2ccccc2)n1)N1CCCCCC1 | 79 | 215 | –
27 | – | 60 | O=C(NCCn1ccc(-c2ccc(F)cc2)n1)N1CCCCC1 | – | 161 | Stability [13]: Stable; Activity [7]: Active; Activity (Trypanosoma cruzi [8]): Active; Activity (Leishmania donovani): Active; Activity (Plasmodium falciparum): Active
28 | 4000 | 1200 | COc1cccc(-c2ccn(CCNC(=O)N3CCCCC3)n2)c1 | 13 | 67 | –
29 | 250 | 60 | O=C(NCCn1ccc(-c2ccccc2)n1)N1CCCCC1 | 32 | 1350 | Activity (Trypanosoma cruzi [14]): Active; solubility kinetic [12]: > 20 µg/mL; Activity [7]: Active; Activity (Trypanosoma cruzi [8]): Active; Activity (Leishmania donovani): Active; Activity (Plasmodium falciparum): Active; fold change (FC) (Trypanosoma cruzi [15]): 36
30 | 50000 | – | O=S(=O)(NCCn1ccc(-c2ccccc2)n1)c1ccccc1 | 1 | – | IC50 [5]: Not Active
31 | 790 | 108 | O=C(NCCn1ccc(-c2ccccc2)n1)N1CC[C@@H](F)C1 | 63 | 732 | –
32 | 10000 | 5300 | Cc1ccc(-c2ccn(CCNC(=O)N3CCCCC3)n2)cc1 | 5 | 16 | –
33 | – | 7500 | CC(C)NC(=O)NCCn1ccc(-c2ccccc2)n1 | – | 11 | –
34 | 100 | 16 | O=C(NCCn1ccc(-c2ccc(F)c(F)c2)n1)N1CC[C@@H](F)C1 | 501 | 4840 | Activity [7]: Active; Activity (Trypanosoma cruzi [8]): Active; Activity (Leishmania donovani): Active; Activity (Plasmodium falciparum): Active
35 | 130 | 130 | O=C(NCCn1ccc(-c2cccc(Cl)c2)n1)N1CCCCC1 | 398 | 327 | –
36 | 3200 | 2000 | CCN(CC)C(=O)NCCn1ccc(-c2ccccc2)n1 | 16 | 42 | –
37 | 320 | 350 | Cc1ccccc1-c1ccn(CCNC(=O)N2CCCCC2)n1 | 158 | 240 | –
38 | 250 | 86 | O=C(NCCn1ccc(-c2ccc(F)cc2)n1)N1CC[C@@H](F)C1 | 200 | 922 | –
39 | 1000 | 640 | CC(Cn1ccc(-c2ccccc2)n1)NC(=O)N1CCCCC1 (stereo unspecified) | 50 | 131 | –
40 | 130 | 120 | O=C(NCCn1ccc(-c2ccccc2Cl)n1)N1CCCCC1 | 398 | 361 | –
